Drawing on ChEMBL document CHEMBL1157029, “Synthesis, characterization and in vitro pharmacology of novel pregabalin derivatives” (Eur J Med Chem, 2010), this text covers inhibition, IC50 and Ki for seven compounds.

For one test, the species on record is Rattus norvegicus. The test can be described thus: Inhibition of [3H]gabapentin binding to voltage gated calcium channel alpha2delta from rat cerebral cortex at 10 uM by scintillation counting. The format is tissue-based. In short, it runs like this:
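Single test concentration, in duplicate. Membranes were incubated 60 min at 22 °C with 10 nM [3H]gabapentin in 10 mM Hepes/Tris pH 7.4. Nonspecific binding was defined with excess unlabelled gabapentin, and filters were counted by scintillation. Compound came from DMSO stock with a final 100-fold dilution in the well. Result given as % inhibition of control specific binding.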

Test [1] can be described thus: Displacement of [3H]gabapentin binding to voltage gated calcium channel alpha2delta from rat cerebral cortex by scintillation counting. The format is tissue-based. In short, it runs like this: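 Membranes were incubated 60 min at 22 °C with 10 nM [3H]gabapentin ± test compound in 10 mM Hepes/Tris pH 7.4. Nonspecific binding was taken with excess unlabelled gabapentin. Filter-bound radioactivity was counted by scintillation. Compounds were diluted from DMSO stocks, 100-fold into the well. Duplicates. IC50 came from a competition curve of specific binding; gabapentin was the reference in each run.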
(In a radioligand displacement assay an active substance lowers the binding of a labelled ligand.)

As to `CC(C)C[C@H](CN)CC(=O)N[C@H]1C(O)O[C@H](CO)[C@H](O)[C@@H]1O` (some centres undefined), the inhibition (commonly the change of the read-out against control, counted positive when it falls) in the test filed under Rattus norvegicus worked out at 9%. For the compound `CC(C)C[C@H](CN)CC(=O)N[C@H]1C(O)O[C@H](CO)[C@@H](O)[C@@H]1O` (some centres undefined), the inhibition in the test listed under Rattus norvegicus amounted to 18%. Turning to `CC(C)C[C@H](CN)CC(=O)O`, the inhibition in the test listed under Rattus norvegicus came out at 92%. In the case of `CC(C)C[C@H](CN)CC(=O)NCCc1c[nH]c2ccc(O)cc12`, in the test listed under Rattus norvegicus, the inhibition stood at 51%. Also, in test [1], the IC50 (as a rule, the concentration at which inhibition is half-maximal) was 13 µM and the inhibition constant Ki – broadly, the equilibrium dissociation constant of an inhibitor or competing ligand from its target – was determined as 11 µM. As to `CC(C)C[C@H](CN)CC(=O)N[C@@H]1O[C@H](CO)[C@@H](O)[C@H](O)[C@H]1O`, the inhibition in the test filed under Rattus norvegicus is 17%. Still for that read-out and setting: the same measure for `CC(C)C[C@H](CN)CC(=O)NCCc1c[nH]c2ccccc12`: 18%.

In the case of `CC(C)C[C@H](CN)CC(=O)N[C@@H]1C(O)O[C@H](CO)[C@@H](O)[C@@H]1O` (some centres undefined), the inhibition in the test listed under Rattus norvegicus turned out to be 14%.
